Results from ChEMBL document CHEMBL2093137, “WHO-TDR NTD Screening”.
≈ marks a conversion by molar mass, not a printed value.

Legend:
[1] = WHO-TDR: Cytotoxicity; format: toxicity, cell-based; details: human, MRC5 cells
Plasmodium falciparum K1 = assay: WHO-TDR: Malaria; format: functional, organism-based, Homo sapiens; details: Erythrocyte
In short: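 A diverse library of 10,000 compounds from Life Chemicals, filtered for drug-likeness and reactive groups, was screened against the intra-erythrocytic Plasmodium falciparum K1 strain in human red blood cells. Previously published standard procedures were followed, with a reference drug as positive control. Antiplasmodial potency is given as IC50.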

Trypanosoma cruzi = assay: WHO-TDR: Chagas disease; format: functional, organism-based, Homo sapiens; details: MRC5
In short: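 Each IC50 reflects antiparasitic potency against intracellular amastigotes of Trypanosoma cruzi Tulahuen CL2 beta-galactosidase strain. These were cultured in MRC-5SV2 human lung fibroblasts and exposed to a 10,000-compound diverse Life Chemicals library screened according to published standard procedures with a reference drug as positive control.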

[2] = tested on: Trypanosoma brucei brucei; assay: WHO-TDR: Human African Trypanosomiasis (HAT); format: functional, organism-based; details: Squib-427
In short: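 A diverse library of 10,000 compounds from Life Chemicals, filtered for drug-likeness and reactive groups, was screened against bloodstream forms of Trypanosoma brucei Squib 427 strain in a whole-organism assay. Previously published standard procedures were followed, with reference drugs serving as positive controls. Antiparasitic potency is given as IC50.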

Leishmania infantum = assay: WHO-TDR: Leishmaniasis; format: functional, organism-based, Mus musculus; details: Macrophage
In short: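 A diverse library of 10,000 compounds from Life Chemicals, filtered for drug-likeness and reactive groups, was screened against whole organisms. The targets were intracellular amastigotes of Leishmania infantum MHOM/MA(BE)/67 growing in murine peritoneal macrophages. Previously published standard procedures were followed, with a reference drug as positive control. Antiparasitic potency is given as IC50.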

Schistosoma mansoni = assay: WHO-TDR: Schistosomiasis; format: functional; design: concentration or dose not given beside the values
In short: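 Whole-organism screen of a 10,000-compound diverse library from Life Chemicals, filtered for drug-likeness and reactive groups, against larval and/or adult worms of Schistosoma mansoni Puerto Rican strain. The assay followed previously published standard procedures, with a reference drug as positive control. Activity is reported as percent inhibition and as IC50.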

Onchocerca lienalis = assay: WHO-TDR: Onchocerciasis; format: functional; design: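 at 12.5 µM on microfilariae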
In short: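 Whole-organism screen of a 10,000-compound diverse library from Life Chemicals, filtered for drug-likeness and reactive groups, against microfilariae of Onchocerca ochengi or Onchocerca lienalis, used as animal-pathogen stand-ins for the human parasite. The assay followed previously published standard procedures, with reference drugs as positive controls. Activity is reported as percent inhibition and as IC50.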

Structure (SMILES) | IC50 [1] | IC50 (Plasmodium falciparum K1) | IC50 (Trypanosoma cruzi) | IC50 [2] | IC50 (Leishmania infantum) | % Inhibition (Schistosoma mansoni) | % Inhibition (Onchocerca lienalis)
CN(C)CCCN(C(=O)c1ccccc1F)c1nc2c(Cl)cccc2s1 | 3.81 µg/mL (≈ 9.73 µM) | 0.848 µg/mL (≈ 2.16 µM) | 4.41 µg/mL (≈ 11.3 µM) | 0.237 µg/mL (≈ 0.605 µM) | 4.16 µg/mL (≈ 10.6 µM) | 0% | 13.3%
CN(C)CCCN(C(=O)CCOc1ccccc1)c1nc2cc3c(cc2s1)OCO3 | 3.34 µg/mL (≈ 7.81 µM) | 1.72 µg/mL (≈ 4.01 µM) | 0.433 µg/mL (≈ 1.01 µM) | 4.51 µg/mL (≈ 10.5 µM) | 0.451 µg/mL (≈ 1.05 µM) | 75% | 0%
CCNc1cc(C)nc(Nc2ccc(NC(=O)CC3CCCC3)cc2)n1 | 3.23 µg/mL (≈ 9.13 µM) | 2.4 µg/mL (≈ 6.79 µM) | 0.299 µg/mL (≈ 0.846 µM) | 3.39 µg/mL (≈ 9.6 µM) | 3.43 µg/mL (≈ 9.71 µM) | 66.7% | -1%
CCN(CC)c1cc(C)nc(Nc2ccc(NC(=O)c3ccc(Br)o3)cc2)n1 | 2.91 µg/mL (≈ 6.54 µM) | 0.638 µg/mL (≈ 1.44 µM) | 0.344 µg/mL (≈ 0.774 µM) | 0.942 µg/mL (≈ 2.12 µM) | 4.31 µg/mL (≈ 9.71 µM) | 66.7% | -1%
CCN(CC)c1cc(C)nc(Nc2ccc(NC(=O)c3cc4ccccc4oc3=O)cc2)n1 | > 13.3 µg/mL | 0.412 µg/mL (≈ 0.929 µM) | > 13.3 µg/mL | > 13.3 µg/mL | > 13.3 µg/mL | 50% | 6.7%
CCNc1cc(C)nc(Nc2ccc(NS(=O)(=O)c3ccc4nc(C)sc4c3)cc2)n1 | 0.543 µg/mL (≈ 1.19 µM) | 1.18 µg/mL (≈ 2.6 µM) | 0.404 µg/mL (≈ 0.889 µM) | 4.31 µg/mL (≈ 9.49 µM) | > 13.6 µg/mL | 58.3% | 33.4%
CCCS(=O)(=O)Nc1ccc(Nc2nc(C)cc(N(C)C)n2)cc1 | > 10.5 µg/mL | > 10.5 µg/mL | 0.335 µg/mL (≈ 0.959 µM) | > 10.5 µg/mL | > 10.5 µg/mL | 0% | 0%
CCN(CC)c1cc(C)nc(Nc2ccc(NS(=O)(=O)c3ccc(C)cc3C)cc2)n1 | 1.51 µg/mL (≈ 3.43 µM) | 0.357 µg/mL (≈ 0.812 µM) | 0.324 µg/mL (≈ 0.737 µM) | 0.429 µg/mL (≈ 0.976 µM) | 4.27 µg/mL (≈ 9.71 µM) | 100% | -1%
CCOC(=O)c1c(NC(=O)C(C)n2c(-n3nc(C)cc3C)nc(CC)cc2=O)sc2c1CCC2 (stereo not drawn) | > 14.5 µg/mL | 2.96 µg/mL (≈ 6.11 µM) | 0.57 µg/mL (≈ 1.18 µM) | 4.64 µg/mL (≈ 9.6 µM) | 4.7 µg/mL (≈ 9.71 µM) | 0% | 0%
CCOC(=O)c1c(NC(=O)Cn2c(-n3nc(C)cc3C)nc(CC)cc2=O)sc2c1CCC2 | > 14.1 µg/mL | 4.68 µg/mL (≈ 9.97 µM) | 0.749 µg/mL (≈ 1.6 µM) | > 14.1 µg/mL | 4.56 µg/mL (≈ 9.71 µM) | 0% | 0%
CCOC(=O)c1c(NC(=O)Cn2c(-n3nc(C)cc3C)nc(CC)cc2=O)sc2c1CCCCC2 | > 14.9 µg/mL | 4.44 µg/mL (≈ 8.93 µM) | 0.724 µg/mL (≈ 1.45 µM) | > 14.9 µg/mL | > 14.9 µg/mL | 0% | 0%
COc1ccccc1NC(=O)Nc1nc(CC(=O)N2CCN(c3cccc(C(F)(F)F)c3)CC2)cs1 | > 15.6 µg/mL | 4.27 µg/mL (≈ 8.23 µM) | 0.93 µg/mL (≈ 1.79 µM) | 3.43 µg/mL (≈ 6.59 µM) | > 15.6 µg/mL | 0% | 0%
CCS(=O)(=O)c1ccc(-c2cccc(NC(=O)c3cc(Cl)ccc3Cl)c2)nn1 | > 13.1 µg/mL | > 13.1 µg/mL | > 13.1 µg/mL | > 13.1 µg/mL | 4.24 µg/mL (≈ 9.71 µM) | 100% | 0%
CCN(CC)c1ccc(NC(=O)Cc2csc(NC(=O)c3cc(OC)cc(OC)c3)n2)c(C)c1 | > 14.5 µg/mL | 4.28 µg/mL (≈ 8.87 µM) | 1 µg/mL (≈ 2.08 µM) | 0.493 µg/mL (≈ 1.02 µM) | 4.69 µg/mL (≈ 9.71 µM) | 0% | 20%
